Measured values of several laboratories.
Compare with care: the assays were run in different laboratories.
Target: Serine/threonine-protein kinase MARK1 (MARK1, Homo sapiens, UniProt Q9P0L2)

Cc1cnn2ncc(-c3ccnc(N(C)C)n3)c2c1
remaining binding (binding; 1 µM): 98%

O=C(c1ccc(Nc2ncc(Cl)c(-c3cc4ccccc4s3)n2)cc1)N1CCC(N2CCCC2)CC1
remaining binding (binding, competition with immobilised ligand; 1 µM): 27%

c1cnn2ncc(-c3ccnc(N4CCC45COC5)n3)c2c1
remaining binding (binding; 1 µM): 91%

CC(C)(O)c1cncc(-c2nc3ccc(F)cc3n2C2CC2)c1
remaining binding (cell-free assay, competition with immobilised ligand; 1 µM): 100%

O=C(c1ccc(Nc2nccc(-c3cc4ccccc4s3)n2)cc1)N1CCC(N2CCCC2)CC1
remaining binding (binding, competition with immobilised ligand; 1 µM): 62%

COc1cnc(Nc2cccc(S(N)(=O)=O)c2)nc1N1CCN(c2ccccc2)CC1
remaining binding (binding, competition with immobilised ligand; 1 µM): 100%

N[C@H]1CCN(c2nccc(-c3cnn4ncccc34)n2)C1
remaining binding (binding; 1 µM): 100%

CCN1CCN(Cc2ccc(C(=O)Nc3ccc(C)c(Oc4ccc5c(c4)CC(=O)N5)c3)cc2C(F)(F)F)CC1
remaining binding (binding, competition with immobilised ligand; 1 µM): 100%

C=CC(=O)N1CCC(C(=O)NCC(=O)N2CCN(c3nc(-c4cnc(N)nc4C(F)F)nc(N4CCOCC4)n3)CC2)CC1
remaining binding (binding, competition with immobilised ligand; 1 µM): 100%

CN(C)c1nccc(-c2cnc3ncccn23)n1
remaining binding (binding; 1 µM): 80%

COc1ncc2cc3ccccc3nc2c1C#N
remaining binding (cell-free assay, competition with immobilised ligand; 5 µM): 65%

O=C(c1ccc(Nc2ncc(Cl)c(-c3ccc(Cl)s3)n2)cc1)N1CCC(N2CCCC2)CC1
remaining binding (binding, competition with immobilised ligand; 1 µM): 24%

Cn1nc(C(=O)NCc2ccc(C(=O)O)cc2)cc1-c1ccc2[nH]ccc2c1
remaining binding (cell-free assay, competition with immobilised ligand; 0.1 µM): 100%

C[C@H]1CCN(c2nccc(-c3cnn4ncccc34)n2)C1
remaining binding (binding; 1 µM): 92%

CCS(=O)(=O)c1cc2cc(C[C@](O)(CC(C)(C)c3ccc(F)cc3C(N)=O)C(F)(F)F)[nH]c2cn1
remaining binding (cell-free assay, competition with immobilised ligand; 1 µM): 100%

CN(c1nccc(-c2cnn3ncccc23)n1)C1CC1
remaining binding (binding; 1 µM): 83%

COc1cc(-c2cn(C3CCc4c(F)cccc4N(CC(F)(F)F)C3=O)nn2)ccc1-n1cnc(C)c1 (stereo not shown)
remaining binding (cell-free assay, competition with immobilised ligand; 1 µM): 100%

Nc1ncc2c(n1)-c1c([nH]c3ccc(C#CC4CC4)cc13)CCCC2
remaining binding (binding, competition with immobilised ligand; 1 µM): 98%

COc1ccc2cc(OCC3(C(=O)O)CN(C(=O)c4ccc(F)cc4)C3)ccc2c1
remaining binding (cell-free assay, competition with immobilised ligand; 1 µM): 100%

O=C(NCC1CCOCC1)c1n[nH]cc1NC(=O)c1c(F)cccc1F
remaining binding (binding, competition with immobilised ligand; 1 µM): 100%

CNCc1ccccc1-c1csc([C@H](C)Nc2nc(C)nc3cc(OC)c(OC)cc23)c1
remaining binding (cell-free assay, competition with immobilised ligand; 1 µM): 100%

C[C@@H](c1ccc(-n2cnc3c(N)ncnc32)cc1)N1CCc2nn(C)c(Cc3ccccc3)c2C1=O
remaining binding (binding, competition with immobilised ligand; 0.1 µM): 88%
